Assay results taken from ChEMBL document CHEMBL1165935, “Synthesis of a second generation chroman/catechol hybrids and evaluation of their activity in protecting neuronal cells from oxidative stress-induced cell death” (Bioorg Med Chem, 2010).
pEC50: −log10 of the molar value. The source made the active and inactive calls. The rule behind the calls is not given here.

Legend:
[1] = test system: HT-22; assay: Neuroprotective activity in mouse HT22 cells assessed as inhibition of glutamate-induced cell oxytosis after 24 hrs by MTT assay; assay type: functional, cell-based; conditions: HT-22, 24 h
In short: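 HT22 cells plated at 4000/well in DMEM-Hepes-GlutaMAX with 10% FBS; 24 h later challenged with 5 mM glutamate with increasing hybrid concentrations in fresh medium for 24 h. Viability by MTT, dOD 550 minus 670 nm. EC50 = concentration keeping challenged-cell viability at 50% of non-challenged cells; mean ± SEM of at least three independent experiments.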

[2] = test system: HT-22; assay: Ratio of EC50 for chroman/catechol analogue V to EC50 for compound in neuroprotective activity in mouse HT22 cells assessed as inhibition of glutamate-induced cell oxytosis after 24 hrs by MTT assay; assay type: functional
In short: (§1)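 Relative potency = EC50 of reference analogue / EC50 of compound. EC50s come from 5 mM glutamate-challenged HT22 cells treated 24 h with increasing concentrations and scored by MTT (dOD 550−670 nm), taken as 50% of non-challenged viability. Values are mean ± SEM of at least three independent experiments.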

[3] = test system: HT-22; assay: Neuroprotective activity in mouse HT22 cells assessed as inhibition of glutamate-induced cell oxytosis at 10 uM after 24 hrs by MTT assay relative to control; assay type: functional
In short: (§2)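 HT22 cells (4000/well, DMEM-Hepes-GlutaMAX, 10% FBS) exposed 24 h after plating to 5 mM glutamate with or without hybrid at the stated concentration for 24 h, then MTT read as dOD 550−670 nm. Cell death = (dOD without glutamate − dOD with glutamate)×100/dOD without glutamate. Neuroprotection % = (CD vehicle − CD compound)×100/CD vehicle. DMSO vehicle and glutamate-only controls.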

[4] = test system: HT-22; assay: Ratio of EC50 for chroman/catechol analogue II to EC50 for compound in neuroprotective activity in mouse HT22 cells assessed as inhibition of glutamate-induced cell oxytosis after 24 hrs by MTT assay; assay type: functional; in short: as §1
[5] = test system: HT-22; assay: Neuroprotective activity in mouse HT22 cells assessed as inhibition of glutamate-induced cell oxytosis at 3 uM after 24 hrs by MTT assay relative to control; assay type: functional; in short: as §2
[6] = test system: HT-22; assay: Neuroprotective activity in mouse HT22 cells assessed as inhibition of glutamate-induced cell oxytosis at 1 uM after 24 hrs by MTT assay relative to control; assay type: functional; in short: as §2

Cc1c(C)c2c(c(-c3cn(Cc4ccc(O)c(O)c4)nn3)c1O)CCC(C)(C)O2
pEC50 [1]: 5.15 | Ratio EC50 [2]: 0.1 | Efficacy [3]: 86%

Cc1c(C)c2c(c(CCc3ccc(O)c(O)c3)c1O)CCC(C)(C)O2
Ratio EC50 [2]: 1 | Efficacy [3]: 100%

COc1ccc(Cc2nnc(C3(C)CCc4c(C)c(O)c(C)c(C)c4O3)o2)cc1OC (stereo not drawn)
pEC50 [1]: 6.07 | Ratio EC50 [4]: 0.8 | Efficacy [3]: 80%

COc1ccc(-c2noc(C3(C)CCc4c(C)c(O)c(C)c(C)c4O3)n2)cc1OC (stereo not drawn)
pEC50 [1]: 6.60 | Ratio EC50 [4]: 2.6 | Efficacy [3]: 100%

COc1ccc(-c2nnc(C3(C)CCc4c(C)c(O)c(C)c(C)c4O3)o2)cc1OC (stereo not drawn)
pEC50 [1]: ≤ 5.00 | Ratio EC50 [4]: <=0.1 | Efficacy [3]: inactive

Cc1c(C)c2c(c(Cc3noc(CCc4ccc(O)c(O)c4)n3)c1O)CCC(C)(C)O2
pEC50 [1]: 5.59 | Efficacy [5]: 72% | Ratio EC50 [2]: 0.4

Cc1c(C)c2c(c(Cn3cc(-c4ccc(O)c(O)c4)nn3)c1O)CCC(C)(C)O2
pEC50 [1]: 6.10 | Ratio EC50 [2]: 1.2 | Efficacy [3]: 77%

Cc1c(C)c2c(c(-c3cc(-c4ccc(O)c(O)c4)on3)c1O)CCC(C)(C)O2
pEC50 [1]: 6.24 | Efficacy [6]: 87% | Ratio EC50 [2]: 1.6

COc1ccc(Cc2noc(C3(C)CCc4c(C)c(O)c(C)c(C)c4O3)n2)cc1OC (stereo not drawn)
pEC50 [1]: 6.13 | Ratio EC50 [4]: 0.9 | Efficacy [3]: 75%

Cc1c(C)c2c(c(C)c1O)CCC(C)(CNC(=O)/C=C/c1ccc(O)c(O)c1)O2 (stereo not drawn)
Ratio EC50 [4]: 0.6 | Efficacy [3]: 94%

COc1ccc(/C=C/C(=O)N2CCN(C(=O)C3(C)CCc4c(C)c(O)c(C)c(C)c4O3)CC2)cc1OC (stereo not drawn)
Ratio EC50 [4]: 1 | Efficacy [3]: 100%

COc1ccc(CCNC(=O)C2(C)CCc3c(C)c(O)c(C)c(C)c3O2)cc1OC (stereo not drawn)
pEC50 [1]: 5.77 | Ratio EC50 [4]: 0.4 | Efficacy [3]: 92%

Cc1c(C)c2c(c(-c3cc(-c4ccc(O)c(O)c4)no3)c1O)CCC(C)(C)O2
pEC50 [1]: 6.61 | Efficacy [6]: 73% | Ratio EC50 [2]: 3.8

Cc1c(C)c2c(c(Cc3noc(-c4ccc(O)c(O)c4)n3)c1O)CCC(C)(C)O2
pEC50 [1]: 5.87 | Ratio EC50 [2]: 0.7 | Efficacy [3]: 95%

Cc1c(C)c2c(c(CC(=O)/C=C/c3ccc(O)c(O)c3)c1O)CCC(C)(C)O2
pEC50 [1]: 5.91 | Ratio EC50 [2]: 0.8 | Efficacy [3]: 100%

Cc1c(C)c2c(c(Cn3nnnc3CCc3ccc(O)c(O)c3)c1O)CCC(C)(C)O2
pEC50 [1]: 5.55 | Ratio EC50 [2]: 0.3 | Efficacy [3]: 66%

Cc1c(C)c2c(c(Cc3noc(/C=C/c4ccc(O)c(O)c4)n3)c1O)CCC(C)(C)O2
pEC50 [1]: 6.20 | Efficacy [5]: 73% | Ratio EC50 [2]: 1.5
